Laboratory results from ChEMBL document CHEMBL2390903, “Anti-tubercular agents. Part 7: a new class of diarylpyrrole-oxazolidinone conjugates as antimycobacterial agents” (Eur J Med Chem, 2013).
Converted amounts (≈) assume the structure as drawn.

Columns and labels:
[1] = test system: Bacillus subtilis; assay: Antibacterial activity against Bacillus subtilis MTCC 121 assessed as growth inhibition after 24 hrs by agar dilution method; format: functional; conditions: MTCC 121, 24 h
[2] = test system: Micrococcus luteus; assay: Antibacterial activity against Micrococcus luteus MTCC 2470 assessed as growth inhibition after 24 hrs by agar dilution method; format: functional; conditions: MTCC 2470, 24 h
[3] = test system: Staphylococcus; assay: Antibacterial activity against 16-membered ring macrolide- lincosamide-streptogramin B-resistant Staphylococcus MTCC 2940 assessed as growth inhibition after 24 hrs by agar dilution method; format: functional; conditions: MTCC 2940, 24 h
[4] = test system: Staphylococcus aureus; assay: Antibacterial activity against Staphylococcus aureus MTCC 96 assessed as growth inhibition after 24 hrs by agar dilution method; format: functional; conditions: MTCC 96, 24 h
[5] = test system: Pseudomonas aeruginosa; assay: Antibacterial activity against Pseudomonas aeruginosa MTCC 2453 assessed as growth inhibition after 24 hrs by agar dilution method; format: functional; conditions: MTCC 2453, 24 h
[6] = test system: Escherichia coli; assay: Antibacterial activity against Escherichia coli MTCC 739 assessed as growth inhibition after 24 hrs by agar dilution method; format: functional; conditions: MTCC 739, 24 h
[7] = test system: Mycobacterium tuberculosis; assay: Antitubercular activity against Mycobacterium tuberculosis H37Rv assessed as growth inhibition after 2 to 3 weeks by broth microdilution method; format: functional
Outline: (§1)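 Primary screen of all compounds against H37Rv at a single concentration in triplicate by microplate dilution. Actives then went to MIC determination by broth microdilution against H37Rv, rifampicin-resistant and XDR-1 isolates. Plates incubated 2–3 weeks at 37 °C in a CO2 incubator. MIC read visually as absence of growth turbidity. Rifampicin and linezolid served as reference drugs.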

[8] = test system: Mycobacterium tuberculosis; assay: Antitubercular activity against Mycobacterium tuberculosis XDR-1 assessed as growth inhibition after 2 to 3 weeks by broth microdilution method; format: functional; outline: as §1
[9] = Cytotoxicity against mouse J744 cells assessed as growth inhibition at 40 ug/mL after 24 hrs by MTT assay relative to control; format: cell-based; conditions: read-out: GI
Outline: (§2)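 Mouse J-774 macrophages exposed to test material (40) in RPMI with 10% FCS for 24 h at 37 °C under CO2. MTT then added with a further 3 h incubation. Formazan absorbance read at […]. Percent cytotoxicity calculated relative to untreated cells.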

[10] = Selectivity index, ratio of IC50 for mouse J744 cells to MIC for Mycobacterium tuberculosis H37Rv; format: functional
[11] = Cytotoxicity against mouse J744 cells assessed as growth inhibition after 24 hrs by MTT assay; format: cell-based; conditions: J744, 24 h; outline: as §2
[12] = test system: Micrococcus luteus; assay: Antibacterial activity against Micrococcus luteus MTCC 2470 assessed as growth inhibition at 20 ug/mL after 24 hrs; format: functional; conditions: MTCC 2470, 24 h, read-out: IZ
[13] = test system: Staphylococcus; assay: Antibacterial activity against 16-membered ring macrolide- lincosamide-streptogramin B-resistant Staphylococcus MTCC 2940 assessed as growth inhibition at 20 ug/mL after 24 hrs; format: functional; conditions: MTCC 2940, 24 h, read-out: IZ
[14] = test system: Staphylococcus aureus; assay: Antibacterial activity against Staphylococcus aureus MTCC 96 assessed as growth inhibition at 20 ug/mL after 24 hrs; format: functional; conditions: MTCC 96, 24 h, read-out: IZ
[15] = test system: Bacillus subtilis; assay: Antibacterial activity against Bacillus subtilis MTCC 121 assessed as growth inhibition at 20 ug/mL after 24 hrs; format: functional; conditions: MTCC 121, 24 h, read-out: IZ
[16] = test system: Staphylococcus; assay: Antibacterial activity against 16-membered ring macrolide- lincosamide-streptogramin B-resistant Staphylococcus MTCC 2940 assessed as growth inhibition at 20 mg/mL after 24 hrs; format: functional; conditions: MTCC 2940, 24 h, read-out: IZ
[17] = test system: Bacillus subtilis; assay: Antibacterial activity against Bacillus subtilis MTCC 121 assessed as growth inhibition at 20 mg/mL after 24 hrs; format: functional; conditions: MTCC 121, 24 h, read-out: IZ

SMILES	MIC [1]	MIC [2]	MIC [3]	MIC [4]	MIC [5]	MIC [6]	MIC [7]	MIC [8]	inhibition at 24 h, 40 ug/mL [9]	Selectivity Index [10]	IC50 [11]	zone of inhibition at 20 µg/mL [12]	zone of inhibition at 20 µg/mL [13]	zone of inhibition at 20 µg/mL [14]	zone of inhibition at 20 µg/mL [15]	zone of inhibition at 20000 µg/mL [16]	zone of inhibition at 20000 µg/mL [17]
Cc1ccc(-c2cc(CN3CCN(c4ccc(N5C[C@H](Cn6cc(-c7ccccn7)nn6)OC5=O)cc4F)CC3)c(C)n2-c2ccc(Cl)c(Cl)c2)cc1	1 µg/mL (≈ 1.33 µM)	2.5 µg/mL (≈ 3.33 µM)	> 40 µg/mL	8 µg/mL (≈ 10.6 µM)	> 40 µg/mL	> 40 µg/mL	4 µg/mL (≈ 5.32 µM)	16 µg/mL (≈ 21.3 µM)	–	–	–	–	–	–	–	–	–
Cc1c(CN2CCN(c3ccc(N4C[C@H](Cn5cc(-c6ccccn6)nn5)OC4=O)cc3F)CC2)cc(-c2ccc(Cl)c(F)c2)n1-c1ccc(OC(F)(F)F)cc1	16 µg/mL (≈ 19.9 µM)	8 µg/mL (≈ 9.94 µM)	9 µg/mL (≈ 11.2 µM)	> 30 µg/mL	> 40 µg/mL	> 40 µg/mL	4 µg/mL (≈ 4.97 µM)	> 16 µg/mL	37.7%	>10	> 40 µM	–	–	–	–	–	–
Cc1c(CN2CCN(c3ccc(N4C[C@H](Cn5cc(-c6ccccn6)nn5)OC4=O)cc3F)CC2)cc(-c2ccc(F)cc2F)n1-c1ccc(F)cc1	1 µg/mL (≈ 1.38 µM)	3 µg/mL (≈ 4.15 µM)	6 µg/mL (≈ 8.3 µM)	0.5 µg/mL (≈ 0.692 µM)	> 40 µg/mL	> 40 µg/mL	4 µg/mL (≈ 5.53 µM)	16 µg/mL (≈ 22.1 µM)	31.9%	>10	> 40 µM	36 mm	40 mm	39 mm	24 mm	–	–
Cc1ccccc1-c1cc(CN2CCN(c3ccc(N4C[C@H](Cn5cc(-c6ccccn6)nn5)OC4=O)cc3F)CC2)c(C)n1-c1ccc(F)c(F)c1	12 µg/mL (≈ 16.7 µM)	> 30 µg/mL	5 µg/mL (≈ 6.96 µM)	> 30 µg/mL	> 40 µg/mL	> 40 µg/mL	4 µg/mL (≈ 5.56 µM)	16 µg/mL (≈ 22.3 µM)	40%	>10	> 40 µM	–	–	–	–	–	–
Cc1c(CN2CCN(c3ccc(N4C[C@H](Cn5cc(-c6ccccn6)nn5)OC4=O)cc3F)CC2)cc(-c2ccc(F)cc2F)n1-c1cc(F)ccc1Br	–	–	–	–	–	–	–	–	43.9%	>10	> 40 µM	–	–	–	–	–	–
Cc1c(CN2CCN(c3ccc(N4C[C@H](Cn5cc(-c6cncn6C)nn5)OC4=O)cc3F)CC2)cc(-c2ccc(C(C)C)cc2)n1-c1ccc(F)cc1F	> 30 µg/mL	> 30 µg/mL	> 30 µg/mL	8 µg/mL (≈ 10.7 µM)	> 40 µg/mL	> 40 µg/mL	4 µg/mL (≈ 5.33 µM)	4 µg/mL (≈ 5.33 µM)	44.7%	>10	> 40 µM	–	–	–	–	–	–
Cc1c(CN2CCN(c3ccc(N4C[C@H](Cn5cc(-c6cncn6C)nn5)OC4=O)cc3F)CC2)cc(-c2ccc(F)cc2F)n1-c1ccc(F)cc1	> 30 µg/mL	> 30 µg/mL	> 30 µg/mL	16 µg/mL (≈ 22 µM)	> 40 µg/mL	> 40 µg/mL	> 6.25 µg/mL	16 µg/mL (≈ 22 µM)	–	–	–	–	–	–	–	–	–
Cc1ccccc1-c1cc(CN2CCN(c3ccc(N4C[C@H](Cn5cc(-c6cncn6C)nn5)OC4=O)cc3F)CC2)c(C)n1-c1ccc(F)c(F)c1	> 30 µg/mL	10 µg/mL (≈ 13.9 µM)	> 30 µg/mL	10 µg/mL (≈ 13.9 µM)	> 40 µg/mL	> 40 µg/mL	> 6.25 µg/mL	> 16 µg/mL	–	–	–	–	–	–	–	–	–
CC(=O)NC[C@H]1CN(c2ccc(N3CCOCC3)c(F)c2)C(=O)O1 [LINEZOLID]	0.5 µg/mL (≈ 1.48 µM)	1 µg/mL (≈ 2.96 µM)	0.5 µg/mL (≈ 1.48 µM)	1.5 µg/mL (≈ 4.45 µM)	–	–	1 µg/mL (≈ 2.96 µM)	4 µg/mL (≈ 11.9 µM)	–	–	–	–	–	–	–	18 mm	20 mm
CO[C@H]1/C=C/O[C@@]2(C)Oc3c(C)c(O)c4c(O)c(c(/C=N/N5CCN(C)CC5)c(O)c4c3C2=O)NC(=O)/C(C)=C\C=C\[C@H](C)[C@H](O)[C@@H](C)[C@@H](O)[C@@H](C)[C@H](OC(C)=O)[C@@H]1C [RIFAMPIN]	–	–	–	–	–	–	0.2 µg/mL (≈ 0.243 µM)	2 µg/mL (≈ 2.43 µM)	–	–	–	–	–	–	–	–	–
